Source: article PMC6930338 (Journal of autoimmunity, 2019)
Where a chain is given by its changes, count along the chain named. Where no end group is shown, it is not given here.

Legend:
[1] = biological target: HLA-DRB1*03:04/ *03:07 (Homo sapiens, UniProt P01903+P01911, A100K/A102G/A103R/A169T/F55Y/I96L/K41T/L162R/M171V/P40S/Q125H/Q178H/Q39Y/R42S/T106N/T262R/W38E/Y61H); assay: In vitro competitive peptide binding to purified MHC class II
[2] = biological target: HLA-DRB1*04:01-*04:13 (Homo sapiens, UniProt P01903+P01911, A100K/A169T/F76Y/I96L/K127E/L162R/M171V/N62H/P40V/Q125Y/R42H/S133A/S149N/S66Y/V115G/V209L/W38E); assay: as above
[3] = biological target: T1, HLA-DPA1*01:03/ HLA-DPB1*04:01 (Homo sapiens, UniProt P04440+P20036); assay: In vitro competitive peptide binding to purified MHC class II
T1 sequence (P20036 29-260): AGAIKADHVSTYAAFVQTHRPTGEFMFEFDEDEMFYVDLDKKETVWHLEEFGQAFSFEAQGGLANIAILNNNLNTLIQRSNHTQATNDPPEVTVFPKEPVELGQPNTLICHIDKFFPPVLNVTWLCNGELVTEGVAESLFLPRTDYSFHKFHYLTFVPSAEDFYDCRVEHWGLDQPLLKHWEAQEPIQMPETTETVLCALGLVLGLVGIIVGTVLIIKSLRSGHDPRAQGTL
T1 sequence (P04440 30-258): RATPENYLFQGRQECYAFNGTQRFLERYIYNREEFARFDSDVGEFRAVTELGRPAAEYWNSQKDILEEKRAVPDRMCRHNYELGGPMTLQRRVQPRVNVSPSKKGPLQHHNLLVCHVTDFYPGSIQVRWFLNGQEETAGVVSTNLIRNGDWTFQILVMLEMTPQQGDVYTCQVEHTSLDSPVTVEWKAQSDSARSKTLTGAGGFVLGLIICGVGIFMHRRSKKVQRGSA
Method in brief: (§1)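 Candidate MPO peptides were picked by IEDB in silico prediction and then tested in vitro. Each peptide's inhibition of binding of a high-affinity radiolabeled peptide to purified HLA-DPB1*04:01 or HLA-DRB4*01:01 class II molecules was measured.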

[4] = biological target: HLA-DRB5*01:01/ *01:02/ *02:02 (Homo sapiens, UniProt P01903+Q30154); assay: In vitro competitive peptide binding to purified MHC class II
[5] = biological target: T2, HLA-DPA1*01:03/ HLA-DPB1*04:02 (Homo sapiens, UniProt P04440+P20036, A65V/A84D/A85E/L207M); assay: as above
T2 sequence (P20036 29-260): T1 sequence (P20036 29-260)
T2 sequence (P04440 30-258 A65V/A84D/A85E): T1 sequence (P04440 30-258) with A36V, A55D, A56E

[6] = biological target: HLA-DRB4*01:01/ *01:03 (Homo sapiens, UniProt P01903+P13762, G164S); assay: In vitro competitive peptide binding to purified MHC class II
Method in brief: as §1

[7] = Peptide solubility noted during ELISA optimization; type: physicochemical; settings: qualitative; follow-up testing and optimization of ELISA

Compound | IC50 [1] [µM] | IC50 [2] [nM] | IC50 [3] [nM] | IC50 [4] [nM] | IC50 [5] [nM] | IC50 [6] [nM] | Solubility compared with MPO447–459 [7]
PVAATRTAVRAADYL [MPO105–119] | 14.5 | 433 | 7120 | 321 | 6170 | 876 | 
MPELTSMHTLLLREH [MPO409–423] | 11 | 16 | 409 | 81 | 826 | 217 | 
PILRGLMATPAKLNR [MPO545–559] | 32.8 | 8 | 12000 | 29 | 2480 | 68 | 
RKIVGAMVQIITYRD [MPO447–461] | 13.9 | 46 | 98 | 1210 | 74 | 240 | improved solubility
IKAVRIYIGDVMRQT [MPO447–461scramble, reference compound] |  |  | 38 |  |  | 17 | 
DQERSLMFMQWGQLL [MPO245–259] | 70 | 4140 | 1090 | 1180 | 910 | 381 | 
CC[C@H](C)[C@H](NC(=O)[C@H](CCCNC(=N)N)NC(=O)[C@@H]1CCCN1)C(=O)N[C@@H](C)C(=O)N[C@@H](CC(N)=O)C(=O)N[C@H](C(=O)N[C@@H](Cc1ccccc1)C(=O)N[C@H](C(=O)N[C@@H](CC(N)=O)C(=O)N[C@@H](C)C(=O)N[C@@H](Cc1ccccc1)C(=O)N[C@@H](CCCNC(=N)N)C(=O)N[C@@H](Cc1ccc(O)cc1)C(=O)NCC(=O)N[C@@H](Cc1c[nH]cn1)C(=O)O)[C@@H](C)O)C(C)C [MPO488–502] | 2.97 | 2 | 5620 | 5 | 1340 | 725 | 
GEKLYQEARKIVGAM [MPO413–427, reference compound] | 31.1 | 933 | 53700 | 1440 | 19400 | 9350 | 
PRWDGERLYQEARKIVGAMV [MPO435–454] |  |  | 1050 |  |  | 253 | 
